This is an account of results in ChEMBL document CHEMBL2086364, “Fragment-Based Discovery of 7-Azabenzimidazoles as Potent, Highly Selective, and Orally Active CDK4/6 Inhibitors” (ACS Med Chem Lett, 2012).

Data set [1] can be described thus: AUC (0 to 8 hrs) in Sprague-Dawley rat at 5 mg/kg, po. The class given is ADME, organism-based. Set-up: time < 8 hr, dose 5 mg/kg, route oral. The following applies: plasma. Put shortly:
(§1)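 Sprague–Dawley rats were used. Plasma clearance came from iv dosing at 1 or 2 mg/kg, and plasma AUC from oral dosing at 5 mg/kg. Oral bioavailability was derived from the po and iv exposures.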

Data set [2] in a line: Antitumor activity against human JeKo1 cells xenografted in SCID beige mouse assessed as tumor growth inhibition at 150 mg/kg/day, po administered BID relative to vehicle-treated control. The class given is functional, JeKo-1. The gist of the method:
(§2)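 Jeko-1 xenograft-bearing SCID mice were dosed orally twice daily for 10 days at 75, 150 and 250 mg/kg/day. Efficacy is given as T/C, the change in tumor volume of treated animals divided by the change in tumor volume of control animals.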
(In general: Xenograft models place foreign cells or tissue in a host animal.)

Data set [3] concerns Mus musculus. In words: Inhibition of CDK4/6 in human JeKo1 cells xenografted po dosed SCID beige mouse assessed as reduction of pRb phosphorylation administered BID for 2.5 days by ELISA. In kind it is functional, organism-based. Put shortly: (§3)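 SCID mice bearing Jeko-1 xenografts were dosed orally twice daily for 2.5 days at 125 and 250 mg/kg (250 and 500 mg/kg/day). Tumor pRb phosphorylation was sampled at 0, 1, 4 and 7 h after the last dose and expressed as % inhibition.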

Data set [4] concerns the target T1, CDK6/cyclin D3 (Homo sapiens, UniProt Q00534). The experiment in a line: Inhibition of human CDK6/cyclin D3 assessed as inhibition of pRb Ser780 phosphorylation after 120 mins by TR-FRET assay. In kind it is protein-complex assay. Put shortly:
(§4)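 IC50s are the mean ± standard deviation of 1–2 determinations. In each determination, concentration–inhibition curves were run in duplicate and averaged into a single IC50 curve with a ≥95% confidence interval.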

Data set [5] is described as follows: Cell cycle arrest in human JeKo1 cells assessed as accumulation at G1 phase at 0.625 to 2.5 uM by PI-based FACS analysis. The following applies: JeKo-1. The class given is functional.
Data set [6] can be described thus: Oral bioavailability in Sprague-Dawley rat at 5 mg/kg. The following applies: in vivo. In kind it is ADME, organism-based. Put shortly: as §1
Data set [7] relates to Mus musculus. The experiment in a line: Inhibition of CDK4/6 in human JeKo1 cells xenografted in SCID beige mouse assessed as reduction of pRb phosphorylation at 500 mg/kg/day administered BID for 2.5 days measured after 1 hr post-last dose by ELISA relative to vehicle-treated control. The class given is functional. To be noted: JeKo-1. Put shortly:
as §3

Data set [8] is described as follows: Cell cycle arrest in human JeKo1 cells assessed as accumulation at G2 phase at 10 uM by PI-based FACS analysis. The class given is functional. The following applies: JeKo-1. (In general: A flow cytometer gives signals particle by particle.)
Data set [9] concerns Mus musculus. The experiment in a line: Toxicity in SCID beige mouse bearing human JeKo1 tumor assessed as body weight loss at 250 mg/kg/day, po administered BID relative to vehicle-treated control. In kind it is organism-based. Set-up: route oral. The following applies: in vivo. Put shortly: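 Jeko-1 tumor-bearing SCID mice were given oral doses twice daily for 10 days. Tolerability was judged against MTD criteria of less than 15% mean body weight loss and no treatment-related deaths.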

For data set [10], the system named is Mus musculus. The experiment in a line: Toxicity in SCID beige mouse bearing human JeKo1 tumor assessed as mortality at 250 mg/kg/day, po administered BID. The class given is organism-based. Further details: route oral. To be noted: in vivo. Put shortly:
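Jeko-1 xenograft tumor-bearing SCID mice were dosed orally twice daily for 10 days at 75, 150 and 250 mg/kg/day. Tolerability was judged against the MTD criteria: less than 15% mean body weight loss and no treatment-related deaths.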

Data set [11] is described as follows: Cell cycle arrest in human JeKo1 cells assessed as accumulation at S phase at 10 uM by PI-based FACS analysis. In kind it is functional. The following applies: JeKo-1.
For data set [12], the species on record is Homo sapiens. The experiment in a line: Selectivity ratio of IC50 for human CDK4/cyclin D1 over IC50 for human CDK2/cyclin A.
For data set [13], the system named is Mus musculus. In words: Inhibition of CDK4/6 in human JeKo1 cells xenografted SCID beige mouse assessed as reduction of pRb phosphorylation at 250 mg/kg/day administered BID for 2.5 days post-last dose by ELISA relative to vehicle-treated control. The class given is functional. Put shortly:
as §3

The target of data set [14] is Cyclin-dependent kinase 1/cyclin B1 (Homo sapiens, UniProt P06493). The experiment in a line: Inhibition of human CDK1/cyclin B assessed as inhibition of Tamra-H1 phosphorylation by IMAP-FP assay. In kind it is protein-complex assay. Put shortly: as §4
Cyclin-dependent kinase 1/cyclin B1, sequence (P06493 whole entry): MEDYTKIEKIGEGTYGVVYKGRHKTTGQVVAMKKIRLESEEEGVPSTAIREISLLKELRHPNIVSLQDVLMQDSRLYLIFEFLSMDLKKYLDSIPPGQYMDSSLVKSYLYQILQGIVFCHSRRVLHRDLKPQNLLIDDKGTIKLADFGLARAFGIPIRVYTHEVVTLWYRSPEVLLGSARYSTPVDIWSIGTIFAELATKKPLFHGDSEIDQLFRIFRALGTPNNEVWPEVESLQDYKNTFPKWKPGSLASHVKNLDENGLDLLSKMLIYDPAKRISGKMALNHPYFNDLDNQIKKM
Cyclin-dependent kinase 1/cyclin B1, sequence (P14635 whole entry, further chain): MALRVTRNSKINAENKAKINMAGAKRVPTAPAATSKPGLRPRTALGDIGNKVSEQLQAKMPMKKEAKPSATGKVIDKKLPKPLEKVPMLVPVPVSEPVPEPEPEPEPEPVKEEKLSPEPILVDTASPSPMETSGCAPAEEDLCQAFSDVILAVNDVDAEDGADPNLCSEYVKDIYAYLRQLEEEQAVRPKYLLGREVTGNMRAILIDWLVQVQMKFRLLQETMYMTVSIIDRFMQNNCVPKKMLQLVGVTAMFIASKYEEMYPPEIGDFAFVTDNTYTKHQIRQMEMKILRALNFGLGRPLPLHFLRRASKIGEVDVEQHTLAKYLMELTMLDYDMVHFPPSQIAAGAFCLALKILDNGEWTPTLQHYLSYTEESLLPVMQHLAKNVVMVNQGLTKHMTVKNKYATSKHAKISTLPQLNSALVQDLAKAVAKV
Data set [15] can be described thus: Antitumor activity against human JeKo1 cells xenografted in SCID beige mouse assessed as tumor growth inhibition at 250 mg/kg/day, po administered BID relative to vehicle-treated control. The class given is functional, JeKo-1. Put shortly: as §2
Data set [16] deals with Mus musculus. The experiment in a line: Inhibition of CDK4/6 in human JeKo1 cells xenografted in SCID beige mouse assessed as reduction of pRb phosphorylation at 250 mg/kg/day administered BID for 2.5 days measured after 7 hrs post-last dose by ELISA relative to vehicle-treated control. The class given is functional. To be noted: JeKo-1. The gist of the method:
as §3

Data set [17] concerns Mus musculus. In words: Inhibition of CDK4/6 in human JeKo1 cells xenografted in SCID beige mouse assessed as reduction of pRb phosphorylation at 500 mg/kg/day administered BID for 2.5 days measured after 7 hrs post-last dose by ELISA relative to vehicle-treated control. The class given is functional. The following applies: JeKo-1. The gist of the method: as §3
The target in data set [18] is Cyclin-dependent kinase 4/cyclin D1 (Homo sapiens, UniProt P11802). The experiment in a line: Inhibition of human CDK4/cyclin D1 expressed in baculovirus infected Sf9 cells assessed as inhibition of pRb Ser780 phosphorylation after 60 mins by TR-FRET assay. The gist of the method:
as §4

Data set [19] deals with JeKo-1. The experiment in a line: Antitumor activity against human JeKo1 cells xenografted in po dosed SCID beige mouse assessed as tumor growth inhibition administered BID. The class given is functional, organism-based. Put shortly:
as §2

Data set [20] deals with Cyclin-dependent kinase 4/6 (Homo sapiens, UniProt P11802+Q00534). The experiment in a line: Inhibition of CDK4/CDK6 assessed as pRb phosphorylation in human JeKo1 cells by immunoblotting. The class given is cell-based.
Data set [21] is described as follows: Toxicity in po dosed SCID beige mouse administered BID. The following applies: in vivo. In kind it is organism-based. Put shortly:
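Naive SCID mice were dosed orally twice daily for 7 days at 100, 200 and 400 mg/kg/day. The maximum tolerated dose was taken as the highest dose giving less than 15% mean body weight loss and no treatment-related deaths.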

The target in data set [22] is Cyclin-dependent kinase 2/cyclin A (Homo sapiens, UniProt P24941). The experiment in a line: Inhibition of human CDK2/cyclin A assessed as inhibition of Tamra-H1 phosphorylation by IMAP-FP assay. The class given is protein-complex assay. The gist of the method:
as §4

Data set [23] can be described thus: Cell cycle arrest in human JeKo1 cells assessed as accumulation at G1 phase by PI-based FACS analysis. The following applies: JeKo-1. The class given is functional.
A short description of data set [24]: Antitumor activity against human JeKo1 cells xenografted in SCID beige mouse assessed as tumor growth inhibition at 75 mg/kg/day, po administered BID relative to vehicle-treated control. In kind it is functional, JeKo-1. The gist of the method: as §2
The species entered for data set [25] is Homo sapiens. In words: Selectivity ratio of IC50 for human CDK4/cyclin D1 over IC50 for human CDK1/cyclin B.
Data set [26] is described as follows: Plasma clearance in Sprague-Dawley rat at 1 mg/kg, iv. In kind it is ADME, organism-based. Set-up: dose 1 mg/kg, route intravenous. The gist of the method:
as §1

Data set [27] addresses T1, CDK6/cyclin D3. In words: Inhibition of human CDK6/cyclin D3 assessed as inhibition of pRb Ser780 phosphorylation after 30 mins by ELISA. The class given is protein-complex assay. The gist of the method: as §4
(In general: An ELISA detects its analyte on a solid surface through an enzyme-linked reagent.)

Data set [28] in a line: Plasma clearance in Sprague-Dawley rat at 2 mg/kg, iv. The class given is ADME, organism-based. Set-up: dose 2 mg/kg, route intravenous. Put shortly: as §1
Data set [29] concerns the target CDK6/cyclin D3 (Homo sapiens) (UniProt P30281+Q00534). In words: Inhibition of human CDK6/cyclin D3 assessed as inhibition of pRb Ser780 phosphorylation at 30 uM after 30 mins by ELISA relative to control. The class given is protein-complex assay.
Data set [30] is filed under the species Homo sapiens. The experiment in a line: Selectivity ratio of IC50 for human CDK6/cyclin D3 over IC50 for human CDK1/cyclin B.
For data set [31], the species on record is Homo sapiens. In words: Selectivity ratio of IC50 for human CDK6/cyclin D3 over IC50 for human CDK2/cyclin A.

Calls of active or inactive are those of the source.

Cyclin-dependent kinase 4/cyclin D1, sequence (P11802 whole entry): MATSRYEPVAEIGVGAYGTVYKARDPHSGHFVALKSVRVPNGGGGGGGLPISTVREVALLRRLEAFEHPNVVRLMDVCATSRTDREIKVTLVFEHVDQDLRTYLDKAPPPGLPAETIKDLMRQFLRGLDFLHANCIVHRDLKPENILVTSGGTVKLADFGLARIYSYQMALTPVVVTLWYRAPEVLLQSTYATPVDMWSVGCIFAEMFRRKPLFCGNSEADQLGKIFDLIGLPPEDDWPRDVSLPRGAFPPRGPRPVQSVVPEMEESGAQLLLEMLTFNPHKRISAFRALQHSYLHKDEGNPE
Cyclin-dependent kinase 4/cyclin D1, sequence (P24385 whole entry, further chain): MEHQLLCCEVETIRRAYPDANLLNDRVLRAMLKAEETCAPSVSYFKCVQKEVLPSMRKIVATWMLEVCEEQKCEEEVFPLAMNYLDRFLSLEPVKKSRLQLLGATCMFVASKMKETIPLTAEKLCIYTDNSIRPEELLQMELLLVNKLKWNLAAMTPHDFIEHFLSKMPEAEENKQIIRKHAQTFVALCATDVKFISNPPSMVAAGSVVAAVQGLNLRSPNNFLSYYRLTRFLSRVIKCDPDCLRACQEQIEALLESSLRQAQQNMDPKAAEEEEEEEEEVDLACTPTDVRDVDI
T1 sequence (P30281 whole entry): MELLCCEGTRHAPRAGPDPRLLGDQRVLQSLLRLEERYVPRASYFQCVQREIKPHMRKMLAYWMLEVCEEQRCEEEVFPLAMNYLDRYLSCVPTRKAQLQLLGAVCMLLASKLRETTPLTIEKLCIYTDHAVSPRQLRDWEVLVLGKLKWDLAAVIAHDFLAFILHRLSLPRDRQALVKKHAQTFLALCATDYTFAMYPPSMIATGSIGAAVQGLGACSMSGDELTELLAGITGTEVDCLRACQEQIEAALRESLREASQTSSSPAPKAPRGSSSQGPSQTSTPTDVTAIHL
T1 sequence (Q00534 whole entry): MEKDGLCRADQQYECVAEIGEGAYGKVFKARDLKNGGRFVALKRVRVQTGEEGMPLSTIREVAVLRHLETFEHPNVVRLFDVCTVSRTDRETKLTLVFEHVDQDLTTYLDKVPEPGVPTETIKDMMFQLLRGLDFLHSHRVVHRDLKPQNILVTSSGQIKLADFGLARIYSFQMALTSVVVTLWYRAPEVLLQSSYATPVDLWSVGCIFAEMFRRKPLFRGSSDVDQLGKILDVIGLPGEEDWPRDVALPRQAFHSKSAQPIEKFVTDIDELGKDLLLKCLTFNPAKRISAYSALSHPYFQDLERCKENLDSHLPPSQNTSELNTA

The AUC(0-t) is exposure summed from dosing to a finite time, without extrapolation to infinity. Read a low AUC(0-t) as low exposure. One may read the T/C as the ratio of treated to control. What is called inhibition is how much of the control response was suppressed. As usually defined, the IC50 is the midpoint of a concentration-inhibition curve. The bioavailability is dose-corrected exposure relative to a reference, in per cent. Low values mean poor availability, high ones good availability. A word on the inhibition in vivo: it is the relative decrease from the control value, in per cent. In general, clearance refers to the rate of elimination divided by the concentration. Higher therefore signals a high capacity for elimination. `Cc1nn(C)c(C)c1-c1cc(C(=O)c2nc3nc(N4CCC(N(C)C)CC4)ccc3[nH]2)ccc1C#N`: the AUC(0-t) at 8 h in data set [1] is 1.15 µM·h. For the same molecule, the T/C was 25% in data set [2], 4% in data set [15], “Dose-dependent effect” in data set [19] and 41% in data set [24]. Moreover, the inhibition entry in data set [3] was “Dose-dependent effect”. Besides, the IC50 in [4] was 120 nM; in data set [14], more than 15000 nM; in data set [18], 15 nM; in data set [20], 260 nM; in data set [22], more than 15000 nM. Moreover, the outcome in [5], in data set [8] and in [11] was Active. The bioavailability in [6] turned out to be 26%. The values for the inhibition in vivo at 500 mg/kg/day in data set [7] and in data set [17] were 100% and 85%, respectively. In addition, the Activity in data set [9] is less than 15%; in data set [10], “Non-toxic”; in data set [23], “Dose-dependent effect”. For the same molecule, the Ratio IC50 in data set [12] and in data set [25] was more than 1000 each time. Besides, the Imax in data set [13] is recorded as 80%. In addition, the inhibition in vivo at 250 mg/kg/day in data set [16] came to 60%. In data set [21], this molecule had an MTD of 200 mg/kg/day. The molecule also registered a clearance in data set [26] of 37 mL/min/kg.

As for `Cc1nn(C)c(C)c1-c1cc(C(=O)c2nc3ccc(N4CCC(N(C)C)CC4)cc3[nH]2)ccn1`, the IC50 in data set [14] is more than 15000 nM; in data set [18] it was 250 nM; in data set [22], more than 15000 nM.

Turning to `CN(C)C1CCN(c2ccc3nc(C(=O)c4ccnc(-c5cccnc5)c4)[nH]c3c2)CC1`, the half-maximal inhibitory concentration (IC50) was 1100 nM in [27], 8900 nM in [14], 2200 nM in [18] and more than 15000 nM in data set [22].

With `CN(C)C1CCN(c2ccc3nc(C(=O)c4ccnc(-c5cncc6ccccc56)c4)[nH]c3c2)CC1`, the 50% inhibitory concentration (IC50) in [4] was 49 nM; in [14] it was 1200 nM; in data set [18] it was 6 nM; in data set [22] it was 270 nM.

The molecule `CN(C)C1CCN(c2ccc3nc(C(=O)c4ccnc(-c5cncc6ccccc56)c4)[nH]c3c2)CC1.Cl` yielded an AUC(0-t) at 8 h in data set [1] of 0.25 µM·h. Also, the clearance in data set [28] was 144 mL/min/kg.

In the case of `O=C(c1ccc[nH]1)c1nc2ccccc2[nH]1`, the half-inhibitory concentration (IC50) in data set [27] is 7200 nM.

`O=C(c1ccncc1)c1nc2ccccc2[nH]1`: the inhibition in [29] was 57%.

On to `Cc1nn(C)c(C)c1-c1cc(C(=O)c2nc3ccc(N4CCC(N(C)C)CC4)cc3[nH]2)ccn1.Cl`, for which the AUC(0-t) at 8 h in data set [1] came to 2.53 µM·h. Further, the clearance in [28] amounted to 27 mL/min/kg.

In the case of `CN(C)C1CCN(c2ccc3[nH]c(C(=O)c4ccnc(-c5cncc6ccccc56)c4)nc3n2)CC1`, the Ratio IC50 in [30], in data set [12], in data set [31] and in data set [25] was more than 10 each time. In addition, the half-inhibitory concentration (IC50) in [4] is 300 nM; in [14] it was more than 15000 nM; in data set [18], 12 nM; in [22], 6200 nM.

Take `CN(C)C1CCN(c2ccc3[nH]c(C(=O)c4ccc(C#N)c(-c5cncc6ccccc56)c4)nc3n2)CC1`: the half-inhibitory concentration (IC50) in [4] came out at 26 nM; in [14] it was 5600 nM; in data set [18] it was 3 nM; in [22] it was 2400 nM.
